# Laboratory results reported in article PMC9290681 (British Journal of Pharmacology, 2020).
# How the values were obtained:
# [1] = target: TRPM3α2 (Mus musculus, UniProt J9SQF3); assay: Whole-cell patch clamp, HEK293T cells expressing TRPM3α2; format: cell-based, murine; details: for block of CIM0216-induced currents: isosakuranetin 5 μM, diclofenac 100 μM, primidone 25 μM
# [2] = target: T1, TRPM3α1 (Mus musculus, UniProt J9SQF3); assay: Whole-cell patch clamp, HEK293T cells expressing TRPM3α1; format: cell-based; details: for block of CIM0216-induced currents: CIM0216 1 μM, isosakuranetin 5 μM; for block of CIM0216-induced currents / block of clotrimazole-induced currents: diclofenac 100 μM, primidone 25 μM; for block of CIM0216-induced currents / block of clotrimazole-induced currents / whole-cell current increase: ±80 mV; for block of clotrimazole-induced currents: Clt 10 μM; for whole-cell current increase: Nif 50 μM
# [3] = target: T1, TRPM3α1; assay: Calcium microfluorimetry, HEK293T cells transiently transfected with TRPM3α1; format: cell-based; details: for intracellular calcium response: PS 40 μM, Nif 50 μM, Clt 10 μM, CIM0216 1 μM, Fura-2; for calcium signal at high agonist concentrations: PS 50, 100 and 200 μM, Nif 100 and 200 μM
# [4] = test system: TRPM3α1 Δ3d; assay: Whole-cell patch clamp, deletion mutant TRPM3α1 Δ3d; format: cell-based, mouse; details: for block of clotrimazole-activated currents: isosakuranetin 5 μM, diclofenac 100 μM, primidone 25 μM
# [5] = test system: TRPM3α1 Δ3b; assay: Whole-cell patch clamp, deletion mutant TRPM3α1 Δ3b; format: cell-based, mouse; details: n=5
# [6] = test system: TRPM3α1 Δ3a; assay: Whole-cell patch clamp, deletion mutant TRPM3α1 Δ3a; format: cell-based, mouse; details: n=5
# [7] = test system: TRPM3α1 Δ3c; assay: Whole-cell patch clamp, deletion mutant TRPM3α1 Δ3c; format: cell-based, mouse; details: n=5
# [8] = target: TRPM3α2_D1064_A_P1065 (TRPM3α2 +1) (Mus musculus, UniProt J9SQF3, INS1087A); assay: Whole-cell patch clamp, insertion mutant TRPM3α2 +1; format: cell-based; details: for block of clotrimazole-evoked currents / block of pregnenolone sulphate-induced currents: isosakuranetin 5 μM, diclofenac 100 μM, primidone 25 μM
# [9] = target: TRPM3α1 Δ6b (Mus musculus, UniProt J9SQF3, DEL1071-1076); assay: Whole-cell patch clamp, deletion mutant TRPM3α1 Δ6b; format: cell-based; details: for block of clotrimazole-activated currents: Clt 10 μM, isosakuranetin 5 μM, diclofenac 100 μM, primidone 25 μM
# [10] = test system: short pore loop TRPM3α variants (α2–α6); format: cell-based, mouse; details: PS 40 μM, Nif 50 μM; all isoforms α2–α6
# Summary of the method: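 HEK293T cells transiently transfected 48 h before imaging were loaded with Fura-2 AM for 20 min at 37°C. Ratios at 340/380 nm excitation were converted to absolute calcium by Grynkiewicz calibration. Response was taken as maximum minus basal during the stimulus. Only cells responding to a final ionomycin challenge were counted. At least three independent coverslips were used.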
# [11] = target: TRPM3α1 A1077P (α1 A‐P) (Mus musculus, UniProt J9SQF3, A1077P); assay: Whole-cell patch clamp, mutant TRPM3α1 A1077P; format: cell-based; details: PS 40 μM, n=6
# [12] = target: TRPM3α1 Δ6a (Mus musculus, UniProt J9SQF3, DEL1065-1070); assay: Whole-cell patch clamp, deletion mutant TRPM3α1 Δ6a; format: cell-based; details: PS 40 μM, n=4
# [13] = target: TRPM3α2 +3 (Mus musculus, UniProt J9SQF3, INS1087AAA); assay: Whole-cell patch clamp, insertion mutant TRPM3α2 +3; format: cell-based; details: PS 40 μM, n=5
# [14] = target: T2, short pore loop TRPM3α isoforms (α2–α6) (Mus musculus, UniProt J9SQF3); assay: Whole-cell patch clamp, HEK293T cells expressing short pore loop TRPM3α isoforms; format: cell-based; details: PS 40 μM, Clt 10 μM; ±80 mV
# T2 sequence (J9SQF3 852-1200 limits assumed): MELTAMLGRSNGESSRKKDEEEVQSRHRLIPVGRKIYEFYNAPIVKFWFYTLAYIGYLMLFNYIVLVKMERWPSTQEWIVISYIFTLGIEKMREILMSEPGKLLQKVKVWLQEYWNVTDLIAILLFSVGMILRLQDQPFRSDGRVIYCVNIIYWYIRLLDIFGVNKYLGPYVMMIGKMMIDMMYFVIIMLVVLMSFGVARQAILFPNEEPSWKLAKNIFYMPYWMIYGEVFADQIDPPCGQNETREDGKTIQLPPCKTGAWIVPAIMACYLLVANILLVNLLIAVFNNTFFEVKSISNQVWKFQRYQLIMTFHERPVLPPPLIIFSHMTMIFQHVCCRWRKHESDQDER
# [15] = target: TRPM3α1 Δ12 (Mus musculus, UniProt J9SQF3, DEL1065-1076); assay: Whole-cell patch clamp, deletion mutant TRPM3α1 Δ12; format: cell-based; details: PS 40 μM, n=6
# [16] = target: TRPM3α2 D1064_AA_P1065 (TRPM3α2 +2) (Mus musculus, UniProt J9SQF3, INS1087AA); assay: Whole-cell patch clamp, insertion mutant TRPM3α2 +2; format: cell-based; details: PS 40 μM, n=4
# [17] = target: TRPM3α2 +5 (Mus musculus, UniProt J9SQF3, INS1087AAAAA); assay: Whole-cell patch clamp, insertion mutant TRPM3α2 +5; format: cell-based; details: PS 40 μM, n=4
# [18] = target: TRPM3α1 and TRPM3α2 co-expressed (Mus musculus, UniProt J9SQF3); assay: Calcium microfluorimetry, HEK293 cells co-transfected with TRPM3α1 and TRPM3α2; format: cell-based; details: PS 40 μM, Clt 10 μM; TRPM3α2 cDNA 0.5 μg with TRPM3α1 cDNA 0, 1.5 and 3 μg
# [19] = target: TRPM3α2 +4 (Mus musculus, UniProt J9SQF3, INS1087AAAA); assay: Whole-cell patch clamp, insertion mutant TRPM3α2 +4; format: cell-based; details: PS 40 μM, n=6
compound,measurement,setting,value
Cc1cc(NC(=O)C(c2ccccc2)N2CCCc3ccccc32)no1 (stereo not drawn) [CIM0216],whole-cell current increase,"[1]; CIM0216 1 μM, ±80 mV",robust increase in both inward and outward currents
same,EC50,"[2]; read-out: EC50 of current activation, CIM0216, outwardly rectifying currents",570 ± 50 nM
same,intracellular calcium response,[3],sizable increases in intracellular calcium
"Clc1ccccc1C(c1ccccc1)(c1ccccc1)n1ccnc1 [clotrimazole, Clotrimazole]",Clt +80 mV ΔI density,"[4]; Clt 10 μM, +80 mV, n=5",269.2 ± 55.2 pA/pF
same,Clt −80 mV ΔI density,"[4]; Clt 10 μM, −80 mV, n=5",−259.7 ± 53.1 pA/pF
same,Clt +80 mV ΔI density,"[5]; Clt 10 μM, +80 mV",149.2 ± 21.2 pA/pF
same,Clt −80 mV ΔI density,"[5]; Clt 10 μM, −80 mV",−122.8 ± 13.9 pA/pF
same,Clt +80 mV ΔI density,"[6]; Clt 10 μM, +80 mV",430.6 ± 74.8 pA/pF
same,Clt −80 mV ΔI density,"[6]; Clt 10 μM, −80 mV",−355.3 ± 55.5 pA/pF
same,Clt +80 mV ΔI density,"[7]; Clt 10 μM, +80 mV",242.5 ± 17.2 pA/pF
same,Clt −80 mV ΔI density,"[7]; Clt 10 μM, −80 mV",−225.3 ± 13.8 pA/pF
"O=C(O)Cc1ccccc1Nc1c(Cl)cccc1Cl [diclofenac, Diclofenac]",block of clotrimazole-activated currents,[4]; Clt 10 μM,only a partial block
same,block of clotrimazole-evoked currents,[8],ineffective
same,block of pregnenolone sulphate-induced currents,[8],fully block
same,block of CIM0216-induced currents,"[1]; CIM0216 1 μM, ±80 mV",full block
same,block of CIM0216-induced currents,[2],full block
same,block of clotrimazole-induced currents,[2],only partially blocked
same,block of clotrimazole-activated currents,[9],only a partial block
"COC(=O)C1=C(C)NC(C)=C(C(=O)OC)C1c1ccccc1[N+](=O)[O-] [nifedipine, Nifedipine]",intracellular calcium response,[10],robust calcium responses
same,whole-cell current increase,[2]; PS 40 μM,without effect
same,intracellular calcium response,[3],did not induce any detectable calcium rise
same,calcium signal at high agonist concentrations,[3],did not induce any detectable calcium signal
"CC(=O)[C@H]1CC[C@H]2[C@@H]3CC=C4C[C@@H](OS(=O)(=O)[O-])CC[C@]4(C)[C@H]3CC[C@]12C.[Na+] [pregnenolone sulphate, Pregnenolone sulphate sodium salt]",PS +80 mV ΔI density,[11]; +80 mV,−0.4 ± 0.6 pA/pF
same,PS −80 mV ΔI density,[11]; −80 mV,−0.1 ± 0.3 pA/pF
same,PS +80 mV ΔI density,[12]; +80 mV,0.25 ± 0.2 pA/pF
same,PS −80 mV ΔI density,[12]; −80 mV,−0.05 ± 0.3 pA/pF
same,PS +80 mV ΔI density,"[4]; PS 40 μM, +80 mV, n=5",0.04 ± 0.3 pA/pF
same,PS −80 mV ΔI density,"[4]; PS 40 μM, −80 mV, n=5",0.01 ± 0.04 pA/pF
same,PS +80 mV ΔI density,[13]; +80 mV,7.8 ± 2.0 pA/pF
same,PS −80 mV ΔI density,[13]; −80 mV,−1.3 ± 0.4 pA/pF
same,intracellular calcium response,[10],robust calcium responses
same,whole-cell current increase,[14],robust current increases
same,PS +80 mV ΔI density,"[8]; PS 40 μM, +80 mV, n=4",45.2 ± 18.6 pA/pF
same,PS −80 mV ΔI density,"[8]; PS 40 μM, −80 mV, n=4",−2.2 ± 0.6 pA/pF
same,PS +80 mV ΔI density,[15]; +80 mV,35.6 ± 13.9 pA/pF
same,PS −80 mV ΔI density,[15]; −80 mV,−3.8 ± 1.7 pA/pF
same,PS +80 mV ΔI density,"[5]; PS 40 μM, +80 mV",−0.5 ± 0.4 pA/pF
same,PS −80 mV ΔI density,"[5]; PS 40 μM, −80 mV",0.1 ± 0.04 pA/pF
same,PS +80 mV ΔI density,[16]; +80 mV,1.2 ± 0.6 pA/pF
same,PS −80 mV ΔI density,[16]; −80 mV,−0.1 ± 0.2 pA/pF
same,PS +80 mV ΔI density,"[6]; PS 40 μM, +80 mV",0.01 ± 0.2 pA/pF
same,PS −80 mV ΔI density,"[6]; PS 40 μM, −80 mV",0.3 ± 0.3 pA/pF
same,PS +80 mV ΔI density,"[1]; PS 40 μM, +80 mV, n=11",38.1 ± 12.9 pA/pF
same,PS −80 mV ΔI density,"[1]; PS 40 μM, −80 mV, n=11",−1.9 ± 0.5 pA/pF
same,PS +80 mV ΔI density,[17]; +80 mV,1.2 ± 0.6 pA/pF
same,PS −80 mV ΔI density,[17]; −80 mV,−0.1 ± 0.1 pA/pF
same,inhibition of clotrimazole-activated currents by co-application,"[2]; PS 40 μM on Clt 10 μM currents, at +80 mV",10.5 ± 5.1%
same,whole-cell current increase,[2]; PS 40 μM,did not evoke any increase in current amplitude
same,PS +80 mV ΔI density,"[2]; PS 40 μM, +80 mV, n=5",−1.0 ± 0.85 pA/pF
same,PS −80 mV ΔI density,"[2]; PS 40 μM, −80 mV, n=5",0.2 ± 0.1 pA/pF
same,PS +80 mV ΔI density,"[9]; PS 40 μM, +80 mV, n=5",0.3 ± 0.1 pA/pF
same,PS −80 mV ΔI density,"[9]; PS 40 μM, −80 mV, n=5",−0.2 ± 0.02 pA/pF
same,calcium increase in co-expressing cells versus TRPM3α2 alone,[18],significantly reduced
same,PS +80 mV ΔI density,[19]; +80 mV,1.1 ± 0.4 pA/pF
same,PS −80 mV ΔI density,[19]; −80 mV,−0.3 ± 0.2 pA/pF
same,intracellular calcium response,[3],did not induce any detectable calcium rise
same,calcium signal at high agonist concentrations,[3],did not induce any detectable calcium signal
same,PS +80 mV ΔI density,"[7]; PS 40 μM, +80 mV",−0.1 ± 0.1 pA/pF
same,PS −80 mV ΔI density,"[7]; PS 40 μM, −80 mV",0.2 ± 0.1 pA/pF
"CCC1(c2ccccc2)C(=O)NCNC1=O [primidone, Primidone]",block of clotrimazole-activated currents,[4]; Clt 10 μM,only a partial block
same,block of clotrimazole-evoked currents,[8],ineffective
same,block of pregnenolone sulphate-induced currents,[8],fully block
same,block of CIM0216-induced currents,"[1]; CIM0216 1 μM, ±80 mV",full block
same,block of CIM0216-induced currents,[2],full block
same,block of clotrimazole-induced currents,[2],only partially blocked
same,block of clotrimazole-activated currents,[9],only a partial block
